Source: ChEMBL document CHEMBL1125322, “Stabilization of the N-terminal residues of luteinizing hormone-releasing hormone agonists and the effect on pharmacokinetics” (J Med Chem, 1992)
Square brackets hold non-standard residues; d marks the D form. Peptide text beside a SMILES is read from it. 1Nal = N[C@@H](Cc1cccc2ccccc12)C(=O)O; NMeF = CN[C@@H](Cc1ccccc1)C(=O)O; pGlu = O=C1CC[C@@H](C(=O)O)N1; NMeS = CN[C@@H](CO)C(=O)O

Experiments:
[1] = Compound was tested in vitro for lumenal concentration in the rat jejunal sac to decrease by 50%.; type: ADME
In short: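 Peptides were incubated at 37 °C inside short closed segments of rat jejunum in oxygenated Ringer's buffer, pH 6.8. At set times, segments were removed from the bath and the lumenal contents were assayed for peptide by HPLC. T1/2 is the time, in min, for the lumenal concentration to fall by 50%.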

[2] = Compound was tested in vivo for clearance after iv administration in the rat; type: ADME, organism-based
In short: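 Rats received each compound as an iv bolus. Serum levels were measured by RIA using an antibody recognizing the C-terminal Leu-Arg-ProNHEt; one analogue was measured with an anti-[D-Lys6]LHRH antibody instead. Whole-body clearance was calculated as dose divided by the area under the concentration–time curve and expressed in mL/min per kg.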

[3] = Compound was tested in vitro for chymotrypsin degradation; type: ADME
In short: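 Each peptide was mixed with chymotrypsin in 30 mM sodium phosphate/100 mM NaCl, pH 6.9 (enzyme at 5 µg/mL in the buffer before mixing, prewarmed to 37 °C) and incubated at 37 °C. Aliquots were taken at set intervals from 0.083 min up to 60 min and quenched in 3:7 acetonitrile/water. Degradation was followed chromatographically, and the half-life is given in min.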

SMILES	half-life [1] [min]	clearance [2] [mL/min/kg]	half-life [3] [min]
CCNC(=O)[C@@H]1CCCN1C(=O)[C@H](CCCN=C(N)N)NC(=O)[C@H](CC(C)C)NC(=O)[C@@H](CC(C)C)NC(=O)[C@H](Cc1ccc(O)cc1)NC(=O)[C@H](CO)N(C)C(=O)[C@H](Cc1c[nH]c2ccccc12)NC(=O)[C@H](Cc1c[nH]cn1)NC(=O)[C@@H]1CCC(=O)N1 ([pGlu]HW[NMeS]Y[dL]LRP-NHEt)	> 90	–	–
CCNC(=O)[C@@H]1CCCN1C(=O)[C@H](CCCN=C(N)N)NC(=O)[C@H](CC(C)C)NC(=O)[C@@H](Cc1c[nH]c2ccccc12)NC(=O)[C@H](Cc1ccc(O)cc1)NC(=O)[C@H](CO)N(C)C(=O)[C@H](Cc1c[nH]c2ccccc12)NC(=O)[C@H](Cc1cnc[nH]1)NC(=O)[C@@H]1CCC(=O)N1	39.1	–	–
CCNC(=O)[C@@H]1CCCN1C(=O)[C@H](CCCNC(=N)N)NC(=O)[C@H](CC(C)C)NC(=O)[C@@H](CC(C)C)NC(=O)[C@H](Cc1ccc(O)cc1)NC(=O)[C@H](CO)NC(=O)[C@H](Cc1c[nH]c2ccccc12)NC(=O)[C@H](Cc1c[nH]cn1)NC(=O)[C@@H]1CCC(=O)N1	4	–	–
CCNC(=O)[C@@H]1CCCN1C(=O)[C@H](CCCN=C(N)N)NC(=O)[C@H](CC(C)C)NC(=O)[C@@H](CC(C)C)NC(=O)[C@H](Cc1ccc(O)cc1)NC(=O)[C@H](CO)NC(=O)[C@H](Cc1ccc(OC)cc1)NC(=O)[C@H](Cc1c[nH]cn1)NC(=O)[C@@H]1CCC(=O)N1	14.9	13.3	–
CCNC(=O)[C@@H]1CCCN1C(=O)[C@H](CCCN=C(N)N)NC(=O)[C@H](CC(C)C)NC(=O)[C@@H](CC(C)C)NC(=O)[C@H](Cc1ccc(O)cc1)NC(=O)[C@H](CO)NC(=O)[C@H](Cc1ccc(Cl)cc1)NC(=O)[C@H](Cc1c[nH]cn1)NC(=O)[C@@H]1CCC(=O)N1	4.4	7.6	–
CCNC(=O)[C@@H]1CCCN1C(=O)[C@H](CCCN=C(N)N)NC(=O)[C@H](CC(C)C)NC(=O)[C@@H](Cc1c[nH]c2ccccc12)NC(=O)[C@H](Cc1ccc(O)cc1)NC(=O)[C@H](CO)NC(=O)[C@H](Cc1c[nH]c2ccccc12)NC(=O)[C@H](Cc1ccccc1)NC(=O)[C@@H]1CCC(=O)N1 ([pGlu]FWSY[dW]LRP-NHEt)	10.8	–	–
CCNC(=O)[C@@H]1CCCN1C(=O)[C@H](CCCN=C(N)N)NC(=O)[C@H](CC(C)C)NC(=O)[C@@H](Cc1c[nH]c2ccccc12)NC(=O)[C@H](Cc1ccc(O)cc1)NC(=O)[C@H](CO)N(C)C(=O)[C@H](Cc1c[nH]c2ccccc12)NC(=O)[C@H](Cc1c[nH]cn1)NC(=O)CN(C)C(C)=O	55	28.3	> 60
CCNC(=O)[C@@H]1CCCN1C(=O)[C@H](CCCN=C(N)N)NC(=O)[C@H](CC(C)C)NC(=O)[C@@H](CC(C)C)NC(=O)[C@H](Cc1ccc(O)cc1)NC(=O)[C@H](CO)NC(=O)[C@H](Cc1cccc2ccccc12)NC(=O)[C@H](Cc1c[nH]cn1)NC(=O)[C@@H]1CCC(=O)N1 ([pGlu]H[1Nal]SY[dL]LRP-NHEt)	25	–	–
CCNC(=O)[C@@H]1CCCN1C(=O)[C@H](CCCN=C(N)N)NC(=O)[C@H](CC(C)C)NC(=O)[C@@H](CC(C)C)NC(=O)[C@H](Cc1ccc(O)cc1)NC(=O)[C@H](CO)NC(=O)[C@H](Cc1c[nH]c2ccccc12)NC(=O)[C@H](Cc1ccccc1)NC(=O)[C@@H]1CCC(=O)N1 ([pGlu]FWSY[dL]LRP-NHEt)	2.2	–	–
CCNC(=O)[C@@H]1CCCN1C(=O)[C@H](CCCN=C(N)N)NC(=O)[C@H](CC(C)C)NC(=O)[C@@H](CC(C)C)NC(=O)[C@H](Cc1ccc(O)cc1)NC(=O)[C@H](CO)NC(=O)[C@H](Cc1c[nH]c2ccccc12)NC(=O)[C@H](Cc1c[nH]cn1)NC(=O)CN(C)C(C)=O	60	24	1
CCNC(=O)[C@@H]1CCCN1C(=O)[C@H](CCCN=C(N)N)NC(=O)[C@H](CC(C)C)NC(=O)[C@@H](Cc1c[nH]c2ccccc12)NC(=O)[C@H](Cc1ccc(O)cc1)NC(=O)[C@H](CO)NC(=O)[C@H](Cc1c[nH]c2ccccc12)NC(=O)[C@H](Cc1ccccc1)N(C)C(=O)[C@@H]1CCC(=O)N1 ([pGlu][NMeF]WSY[dW]LRP-NHEt)	44.4	44.4	–
